# Reference: ChEMBL document CHEMBL1212834, “Pyrido[2,3-b]pyrazines, discovery of TRPV1 antagonists with reduced potential for the formation of reactive metabolites” (Bioorg Med Chem Lett, 2010)
# Calls of active or inactive are those of the source. The calls are words filed in the database; no cut-off is given here.
# Assays:
# [1] = Oral bioavailability in dog at 1 mg/kg; type: ADME, organism-based, Canis lupus familiaris; conditions: in vivo
# How it was run: (§1)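 Oral bioavailability from a 1 mg/kg po dose (suspension in 0.5% methocel), compared against a 1 mg/kg iv dose (solution in 3:1 PEG300:water).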
# [2] = Clearance in rhesus monkey at 1 mg/kg, iv; type: ADME, organism-based, Macaca mulatta; design: dose 1 mg/kg, route intravenous; conditions: in vivo
# How it was run: (§2)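 IV PK at 1 mg/kg, given as a solution in 3:1 PEG300:water. Plasma half-life, clearance and volume of distribution derived.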
# [3] = target: T1, Amine oxidase [flavin-containing] A (Homo sapiens, UniProt P21397); assay: Inhibition of MAOA
# T1 sequence (P21397 whole entry): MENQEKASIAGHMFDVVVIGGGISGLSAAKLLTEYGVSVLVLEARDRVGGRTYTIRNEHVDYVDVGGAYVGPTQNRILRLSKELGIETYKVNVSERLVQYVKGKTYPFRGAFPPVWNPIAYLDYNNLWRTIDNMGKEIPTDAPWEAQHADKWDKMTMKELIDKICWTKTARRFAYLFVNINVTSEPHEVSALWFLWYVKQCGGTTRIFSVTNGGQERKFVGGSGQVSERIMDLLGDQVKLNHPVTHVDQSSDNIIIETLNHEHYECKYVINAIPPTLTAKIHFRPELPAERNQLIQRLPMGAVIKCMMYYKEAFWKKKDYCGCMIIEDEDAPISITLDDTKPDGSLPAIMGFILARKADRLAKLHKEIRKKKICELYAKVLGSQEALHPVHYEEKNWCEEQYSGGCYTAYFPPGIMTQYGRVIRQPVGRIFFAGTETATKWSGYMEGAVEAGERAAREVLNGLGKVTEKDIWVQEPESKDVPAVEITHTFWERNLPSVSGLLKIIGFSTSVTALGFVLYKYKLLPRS
# How it was run: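 Off-target panel of more than 160 receptors, ion channels, transporters and kinases, which included MAO.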
# [4] = Half life in rhesus monkey at 1 mg/kg, iv; type: ADME, organism-based, Macaca mulatta; design: dose 1 mg/kg, route intravenous; conditions: in vivo; how it was run: as §2
# [5] = Clearance in dog at 1 mg/kg, iv; type: ADME, organism-based, Canis lupus familiaris; design: dose 1 mg/kg, route intravenous; conditions: in vivo; how it was run: as §2
# [6] = Plasma concentration in rat complete Freund's adjuvant-induced inflammation model at 10 mg/kg, po at 2 hrs on second day; type: ADME, organism-based; design: dose 10 mg/kg, route oral
# How it was run: (§3)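 CFA (200 µL) injected intraplantar into left hind paw; next day rats dosed orally once daily for three consecutive days (1, 3 or 10 mg/kg, suspension in 0.5% methocel). Separate cohort: plasma sampled each day 2 h after dosing.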
# Rattus norvegicus [7] = assay: Antiinflammatory activity in po dosed rat assessed as inhibition of complete Freund's adjuvant-induced hind paw edema administered 1 day after complete Freund's adjuvant challenge QD for 3 consecutive days measured at 2 hrs post dose on day 1; type: functional, organism-based
# How it was run: (§4)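 CFA 200 µL injected intraplantar into the left hind paw. From the next day, 1, 3 or 10 mg/kg po once daily for 3 days as a suspension in 0.5% methocel.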
# [8] = Clearance in rat at 1 mg/kg, iv; type: ADME, organism-based; design: dose 1 mg/kg, route intravenous; conditions: in vivo; how it was run: as §2
# Rattus norvegicus [9] = assay: Antihyperalgesic activity in rat assessed as inhibition of complete Freund's adjuvant-induced mechanical hyperalgesia measured as differential weight bearing at 1 mg/kg, po administered 1 day after complete Freund's adjuvant challenge QD for 3 consecutive days measured at 2 hrs post dose on day 1
# [10] = Metabolic stability in rat liver microsomes assessed as compound remaining after 10 min; type: ADME, Microsome; conditions: read-out: Stability
# [11] = Plasma concentration in rat complete Freund's adjuvant-induced inflammation model at 3 mg/kg, po QD for 3 consecutive days measured at 2 hrs post dose on day 1; type: ADME, organism-based; design: dose 3 mg/kg, route oral; how it was run: as §3
# [12] = AUC (0 to 24 hrs) in rat at 1 mg/kg, po; type: ADME, organism-based; design: time < 24 hr, dose 1 mg/kg, route oral; conditions: plasma
# How it was run: (§5)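 Oral PK at the dose in the line, given as a suspension in 0.5% methocel. […] Reported as mean ± error.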
# [13] = Cmax in rat brain of complete Freund's adjuvant-induced inflammation model at 10 mg/kg, po; type: ADME, organism-based; design: dose 10 mg/kg, route oral
# Rattus norvegicus [14] = assay: Antiinflammatory activity in rat assessed as reversal of complete Freund's adjuvant-induced mechanical hyperalgesia at 1 to 10 mg/kg, po administered 1 day after complete Freund's adjuvant challenge QD for 3 consecutive days measured at 24 hrs post dose on day 2
# Rattus norvegicus [15] = assay: Antiinflammatory activity in rat assessed as inhibition of complete Freund's adjuvant-induced hind paw edema at 3 mg/kg, po administered 1 day after complete Freund's adjuvant challenge QD for 3 consecutive days measured at 2 hrs post dose on day 1; type: functional; how it was run: as §4
# Rattus norvegicus [16] = assay: Antiinflammatory activity in rat assessed as inhibition of complete Freund's adjuvant-induced hind paw edema at 10 mg/kg, po administered 1 day after complete Freund's adjuvant challenge QD for 3 consecutive days measured at 2 hrs post dose on day 1; type: functional; how it was run: as §4
# [17] = Plasma concentration in rat complete Freund's adjuvant-induced inflammation model at 1 mg/kg, po QD for 3 consecutive days measured at 2 hrs post dose on day 2; type: ADME, organism-based; design: dose 1 mg/kg, route oral; how it was run: as §3
# [18] = Plasma concentration in rat complete Freund's adjuvant-induced inflammation model at 10 mg/kg, po QD for 3 consecutive days measured at 2 hrs post dose on day 1; type: ADME, organism-based; design: dose 10 mg/kg, route oral; how it was run: as §3
# [19] = Oral bioavailability in rhesus monkey at 1 mg/kg; type: ADME, organism-based, Macaca mulatta; conditions: in vivo; how it was run: as §1
# [20] = Plasma concentration in rat complete Freund's adjuvant-induced inflammation model at 1 mg/kg, po at 2 hrs on third day; type: ADME, organism-based; design: dose 1 mg/kg, route oral; how it was run: as §3
# [21] = Plasma concentration in rat complete Freund's adjuvant-induced inflammation model at 10 mg/kg, po at 2 hrs on third day; type: ADME, organism-based; design: dose 10 mg/kg, route oral; how it was run: as §3
# [22] = Half life in rat at 1 mg/kg, iv; type: ADME, organism-based; design: dose 1 mg/kg, route intravenous; conditions: in vivo; how it was run: as §2
# Rattus norvegicus [23] = assay: Antiinflammatory activity in rat assessed as inhibition of complete Freund's adjuvant-induced hind paw edema at 10 mg/kg, po administered 1 day after complete Freund's adjuvant challenge QD for 3 consecutive days measured at 24 hrs post dose on day 3; type: functional; how it was run: as §4
# [24] = Half life in dog at 1 mg/kg, iv; type: ADME, organism-based, Canis lupus familiaris; design: dose 1 mg/kg, route intravenous; conditions: in vivo; how it was run: as §2
# [25] = AUC (0 to 24 hrs) in rhesus monkey at 1 mg/kg, po; type: ADME, organism-based, Macaca mulatta; design: time < 24 hr, dose 1 mg/kg, route oral; conditions: plasma; how it was run: as §5
# Canis familiaris = species: Canis familiaris; assay: Cardiotoxicity in dog assessed as effect on mean arterial pressure at plasma concentration of up to 24 uM; type: toxicity, organism-based, Canis lupus familiaris
# [26] = Oral bioavailability in rat at 1 mg/kg; type: ADME, organism-based; conditions: in vivo; how it was run: as §1
# MDCK = assay: Efflux ratio of permeability from basolateral to apical side over apical to basolateral side of MDCK cells; conditions: dog
# [27] = AUC (0 to 24 hrs) in dog at 10 mg/kg, po; type: ADME, organism-based, Canis lupus familiaris; design: time < 24 hr, dose 10 mg/kg, route oral; conditions: plasma; how it was run: as §5
# Plasma = assay: Covalent protein binding in rat assessed per mg of protein at 8.1 mg/kg, po after 2 to 24 hrs; conditions: in vivo
# [28] = Volume of distribution in dog at 1 mg/kg, iv; type: ADME, organism-based, Canis lupus familiaris; design: dose 1 mg/kg, route intravenous; conditions: in vivo
# How it was run: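 Intravenous dose of 1 mg/kg given as a solution in 3:1 PEG300:water to rat, dog or rhesus monkey. Plasma PK parameters (T1/2, clearance, Vd) derived.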
# Rattus norvegicus [29] = assay: Antiinflammatory activity in rat assessed as inhibition of complete Freund's adjuvant-induced hind paw edema at 3 mg/kg, po administered 1 day after complete Freund's adjuvant challenge QD for 3 consecutive days measured at 24 hrs post dose on day 3; type: functional; how it was run: as §4
# [30] = Cmax in dog at 10 mg/kg, po; type: ADME, organism-based, Canis lupus familiaris; design: dose 10 mg/kg, route oral; conditions: in vivo; how it was run: as §5
smiles,measurement,setting,value
NC(=O)c1cnc(-c2cnc3c(Nc4ccc(C(F)(F)F)cn4)ccnc3n2)c(C(F)(F)F)c1,bioavailability,[1],57%
same,clearance,[2],2.8 mL/min/kg
same,IC50,[3],2.4 µM
same,half-life,[4],4.4 h
same,clearance,[5],7.4 mL/min/kg
same,concentration at 2 h,[6],3120 nM
same,Activity,Rattus norvegicus [7],Dose-dependent effect
same,clearance,[8],25 mL/min/kg
same,inhibition in vivo at 1 mg/kg,Rattus norvegicus [9],39%
same,remaining at 10 min,[10],100%
same,concentration at 2 h,[11],1200 nM
same,AUC(0-t) at 24 h,[12],1.4 µM·h
same,Cmax,[13],300 nM
same,inhibition,Rattus norvegicus [14],Active
same,inhibition in vivo at 3 mg/kg,Rattus norvegicus [15],65%
same,inhibition in vivo at 10 mg/kg,Rattus norvegicus [16],85%
same,concentration at 2 h,[17],360 nM
same,concentration at 2 h,[18],2430 nM
same,bioavailability,[19],38%
same,concentration at 2 h,[20],350 nM
same,concentration at 2 h,[21],4240 nM
same,half-life,[22],2.3 h
same,inhibition in vivo at 10 mg/kg,Rattus norvegicus [23],70%
same,half-life,[24],1.5 h
same,AUC(0-t) at 24 h,[25],4.9 µM·h
same,Activity,Canis familiaris,Non-toxic
same,bioavailability,[26],103%
same,Ratio,MDCK,3.1
same,AUC(0-t) at 24 h,[27],68 µM·h
same,covalent protein binding,Plasma,< 10 pmol/mg
same,Vd,[28],1.3 L/kg
same,inhibition in vivo at 3 mg/kg,Rattus norvegicus [29],64%
same,Cmax,[30],5200 nM
